Assay [1] can be described thus: inhibitors of TNFa-induced NFkB p65 translocation, primary screen, imaging, HUVEC, MLSMR starter and 10KST1 sets (AID 438;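 active means inhibition above 20% together with a positive visual image hit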;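 further: compound added about 3h40 before a 20 min TNFalpha stimulation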;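 on inhibition: signal is the nuclear over cytoplasmic p65 intensity ratio per well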). Particulars: HUVEC TNFa-induced p65 nuclear translocation; cell count: measured here: nuclei count (cytotoxicity indicator), at 2.08 µM; inhibition: at 2 µM, stronger effect = higher value, 0% TNFa-plus-vehicle, 100% no-TNFa wells.
Assay [2] can be described thus: inhibitors of mutant huntingtin aggregation, primary screen, imaging, exon1htt(103Q)mCFP cells, high-content imaging (AID 483;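 active means visual image review flags a hit and inhibition of aggregation exceeds 20%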;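 further: compound exposure lasted 3 days before fixation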;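 on nuclei count: percent of the per-plate median nuclei count of sample wells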). Particulars: exon1htt(103Q)mCFP cell line, aggregate imaging, at 2 µM; inhibition of aggregation: stronger effect = higher value; nuclei count: measured here: cell count, toxicity.
The nature of assay [3]: inhibitors of E-selectin induction by TNFa, primary screen, imaging, HUVEC, immunofluorescence, MLSMR starter and 10KST1 sets (AID 487;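 active means visually confirmed hit in the image check and inhibition above 20%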;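 on inhibition: signal is fraction of cell area covered by stained E-selectin grains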;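 on nuclei count: 100% = median nuclei count of all wells on the same plate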). Particulars: HUVEC TNFalpha-induced E-selectin immunofluorescence imaging, at 2 µM; inhibition: stronger effect = higher value; nuclei count: measured here: cell number, toxicity.
Assay [4] has as its target Voltage-gated potassium channel subunit beta-2 (Rattus norvegicus) (UniProt P62483). Description: KvBeta enzyme negative modulators, primary screen, biochemical, NADPH fluorescence (AID 622;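 active means fluorescence slope higher than the sample average by over 3 SD, cut at about -0.22 in these data, passing the limit was not always enough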;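 further: slope of raw intensity against log time taken from 70 to 1610 s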). The following applies: recombinant KvBeta, 4-cyanobenzaldehyde reduction, at 10 µM, stronger effect = higher value.
Assay [5] has the same target. The assay can be described thus: KvBeta positive modulators, primary screen, biochemical, NADPH fluorescence (AID 623).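 Further: fluorescence intensity change per second fitted from 20 to 320 s.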 The following applies: Recombinant KvBeta, NADPH fluorescence decrease slope, 10 min; at 10 µM; stronger effect = lower value.
Assay [6] deals with Muscarinic acetylcholine receptor M4 (Homo sapiens) (UniProt P08173). Description: compounds altering M4/GIRK thallium flux, either direction, primary screen, M4 allosteric agonist project, cell-based, HEK293 M4/GIRK, BTC-AM (AID 625;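 active means fluorescence slope after compound addition differing from the mean of all tested samples at 99.7% confidence, mostly higher but some lower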;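 further: thallium influx through GIRK channels coupled to M4 in HEK293 cells with BTC-AM dye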). Particulars: at 10 µM, actives lie on both sides. The method in brief:
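assay system = HEK293 cells with M4 receptor and GIRK channels | medium = pH 7.3 thallium assay buffer | doses = 10 µM final, single point | timing = cells overnight at 37 °C, BTC-AM loading 1 h, reads 2 min total | signal = BTC-AM fluorescence, 1 Hz kinetic reads | read-out = post-addition slope, 15–24 s, of baseline-normalized fluorescence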

Assay [7] is described as follows: inhibitors of Sendai virus-induced IRF3 signaling, primary screen, TLR/RLR signaling modifier project, cell-based, Sendai virus stimulus, luciferase, 10K MLSCN set (AID 602276;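 active means inhibition at or above 50% at 10 µM; inactive means inhibition below 50%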;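 further: firefly luciferase from ISG56 promoter only with Renilla not read in this screen; 0% = Sendai virus plus DMSO and 100% = medium plus DMSO without virus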). Particulars: HEK293 RL24 IRF3 luciferase reporter, at 10 µM, stronger effect = higher value. (In general: A reporter such as luciferase makes a cellular process visible.)
The nature of assay [8]: inhibitors of poly I:C-induced TLR3 signaling, primary screen, cell-based, poly I:C stimulus, luciferase, 10K MLSCN set (AID 602277;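 active means inhibition of the reporter signal at or above 50%; inactive means inhibition below 50%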). The following applies: HEK293-TLR3 RL24 IRF3 luciferase reporter, at 10 µM, stronger effect = higher value.

Molecules are shown by their SMILES. Activity calls are given as the source filed them.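 How the source made its calls, unless noted: active means NADPH fluorescence slope more negative than the mean of all samples by about 3 SD, 99.7% confidence; inactive means the rest.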

Voltage-gated potassium channel subunit beta-2 (Rattus norvegicus), sequence (P62483 whole entry, looked up): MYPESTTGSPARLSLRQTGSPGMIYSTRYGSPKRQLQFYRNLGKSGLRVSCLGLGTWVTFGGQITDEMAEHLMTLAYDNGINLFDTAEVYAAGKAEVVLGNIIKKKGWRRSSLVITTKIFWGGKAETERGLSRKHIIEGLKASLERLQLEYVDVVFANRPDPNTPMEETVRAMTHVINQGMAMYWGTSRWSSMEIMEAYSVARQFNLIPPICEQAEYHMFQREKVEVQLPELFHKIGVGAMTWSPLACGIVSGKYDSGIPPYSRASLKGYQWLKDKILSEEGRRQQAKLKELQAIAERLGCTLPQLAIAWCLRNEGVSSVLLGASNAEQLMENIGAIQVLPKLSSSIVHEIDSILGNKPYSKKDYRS
Muscarinic acetylcholine receptor M4 (Homo sapiens), sequence (P08173 whole entry, looked up): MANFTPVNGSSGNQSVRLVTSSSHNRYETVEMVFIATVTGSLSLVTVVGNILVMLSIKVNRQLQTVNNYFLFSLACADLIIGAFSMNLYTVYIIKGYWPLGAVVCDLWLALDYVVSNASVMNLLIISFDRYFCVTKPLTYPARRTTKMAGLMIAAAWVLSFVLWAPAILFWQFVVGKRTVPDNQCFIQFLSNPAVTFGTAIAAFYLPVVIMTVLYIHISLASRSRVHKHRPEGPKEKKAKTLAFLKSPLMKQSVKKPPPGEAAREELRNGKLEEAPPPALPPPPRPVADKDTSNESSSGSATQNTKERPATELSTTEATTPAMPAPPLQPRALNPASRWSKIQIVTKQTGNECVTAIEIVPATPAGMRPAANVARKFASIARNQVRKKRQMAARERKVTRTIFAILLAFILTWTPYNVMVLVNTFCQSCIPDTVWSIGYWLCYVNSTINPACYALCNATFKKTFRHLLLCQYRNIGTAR

By inhibition is commonly meant the change of the read-out against control, counted positive when it falls. `CCCCN(CCCNC(=O)C1CCN(S(=O)(=O)CC)CC1)c1ccccc1`: in assay [1], the cell count is 547. Moreover, the inhibition in assay [1] was 7.2% (inactive); in assay [3], -81.6% (inactive); in assay [7] it was 8.2% (inactive); in assay [8], 25.8% (inactive). Also, in assay [2], the inhibition of aggregation is -2.7% (inactive). Moreover, the values for the nuclei count in assay [2] and in assay [3] were 130% and 165%, respectively. The fluorescence slope was -0.441 (inactive) in assay [4] and 0.00466 (inactive) in assay [6]. In assay [5], the NADPH fluorescence slope was 2.9e-05 (inactive).
With `O=C(c1cnsn1)N1CCN(c2ccccn2)CC1`, the cell count in assay [1] was 277. The inhibition in assay [1] was 9.3% (inactive); in assay [3], 1.4% (inactive); in assay [7], 4.49% (inactive); in assay [8], -0.785% (inactive). Also, the inhibition of aggregation in assay [2] is 4% (inactive). Besides, the nuclei count in assay [2] was 82.9%; in assay [3], 95.4%. The fluorescence slope in assay [4] was -0.45 (inactive); in assay [6], 0.00527 (inactive). Moreover, in assay [5], the NADPH fluorescence slope is -2.9e-05 (inactive).
In the case of `C=CCN1C(=O)/C(=C2/Sc3ccccc3N2C)SC1=Nc1c(C)n[nH]c1C`, in assay [1], the cell count is 401. The inhibition in assay [1] is -0.2% (inactive); in assay [3], -70.1% (inactive); in assay [7], 12.6% (inactive); in assay [8], 10.1% (inactive). In assay [2], the inhibition of aggregation was -18.2% (inactive). Besides, the nuclei count in assay [2] turned out to be 103%; in assay [3] it was 106%. The fluorescence slope in assay [4] is -0.519 (inactive); in assay [6], 0.00378 (inactive). Besides, the NADPH fluorescence slope in assay [5] is -2.3e-05 (inactive).
For `O=C(c1ccc(Cl)c(Cl)c1)N1CCOCC1`, the cell count in assay [1] was found to be 694. The inhibition was -9.1% (inactive) in assay [1], 5.6% (inactive) in assay [3], 3.81% (inactive) in assay [7] and 3.54% (inactive) in assay [8]. Moreover, in assay [2], the inhibition of aggregation was -0.3% (inactive). Besides, the figures for the nuclei count in assay [2] and in assay [3] were 107% and 105%, respectively. Further, the results for the fluorescence slope in assay [4] and in assay [6] were -0.568 (inactive) and 0.00532 (inactive), respectively. Also, the NADPH fluorescence slope in assay [5] was -2.1e-05 (inactive).
For `Cc1ccc(C)c(Cn2c(=O)n(CCC(=O)NCc3ccco3)c(=O)c3sccc32)c1`, the cell count in assay [1] was found to be 506. The inhibition in assay [1] is -4.5% (inactive); in assay [3], 17.2% (inactive); in assay [7], 19.5% (inactive); in assay [8], 16.1% (inactive). In assay [2], the inhibition of aggregation was 3.9% (inactive). Moreover, the nuclei count was 95.3% in assay [2] and 93.3% in assay [3]. In addition, the fluorescence slope is -0.572 (inactive) in assay [4] and 0.00734 (inactive) in assay [6]. Also, the NADPH fluorescence slope in assay [5] is -5.2e-06 (inactive).
As to `CCOc1ccc(NC(=O)CSc2nnnn2CC(=O)O)cc1`, in assay [1], the cell count came out at 482. For the same compound, the inhibition in assay [1] was -1.4% (inactive); in assay [3], -110% (inactive); in assay [7], 10.5% (inactive); in assay [8] it was 14.4% (inactive). For the same compound, the inhibition of aggregation in assay [2] is -19.1% (inactive). The nuclei count is 112% in assay [2] and 122% in assay [3]. Further, the fluorescence slope is -0.561 (inactive) in assay [4] and 0.00555 (inactive) in assay [6]. The NADPH fluorescence slope in assay [5] was -4.1e-05 (inactive).
Consider `O=C(COc1ccccc1)NCCSCc1ccco1`, for which the cell count in assay [1] was 599. The inhibition in assay [1] was -59.2% (inactive); in assay [3] it was -71.2% (inactive); in assay [7], -1.72% (inactive); in assay [8] it was -10.5% (inactive). The inhibition of aggregation in assay [2] is -13.8% (inactive). Also, the nuclei count was 115% in assay [2] and 116% in assay [3]. The fluorescence slope in assay [4] is -0.271 (inactive); in assay [6], 0.00726 (inactive). For the same compound, in assay [5], the NADPH fluorescence slope is -2e-05 (inactive).
Regarding `COc1ccc2c(c1OC)C(=O)OC2Nn1cncn1` (centres undefined), in assay [1], the cell count came out at 334. For the same compound, the inhibition in assay [1] is -9.5% (inactive); in assay [3], 1.1% (inactive); in assay [7], 15.9% (inactive); in assay [8], 22.6% (inactive). The inhibition of aggregation in assay [2] is -11.1% (inactive). In addition, the nuclei count in assay [2] stood at 113%; in assay [3], 108%. Also, the fluorescence slope in assay [4] is -0.565 (inactive); in assay [6], 0.00408 (inactive). In assay [5], the NADPH fluorescence slope was 1.7e-05 (inactive).
As for `CC(C)OP(=O)(c1ccc(N(C)C)cc1)C(O)c1ccccc1F` (centres undefined), in assay [1], the cell count is 720. In addition, the inhibition in assay [1] was -7.2% (inactive); in assay [3], -14.7% (inactive); in assay [7], 11.8% (inactive); in assay [8], 22.5% (inactive). The inhibition of aggregation in assay [2] is 12.5% (inactive). The nuclei count in assay [2] and in assay [3] was 117% each time. Moreover, the fluorescence slope in assay [4] is -0.541 (inactive); in assay [6] it was 0.00489 (inactive). For the same compound, in assay [5], the NADPH fluorescence slope was -5.1e-05 (inactive).
`CC1(C)CC(=O)c2cnc(NC(=O)CSc3nc4ccccc4o3)nc2C1`: in assay [1], the cell count amounted to 257. The inhibition in assay [1] is -5.5% (inactive); in assay [3], -79.9% (inactive); in assay [7] it was -3.99% (inactive); in assay [8], 20% (inactive). In addition, the inhibition of aggregation in assay [2] was -24.6% (inactive). Also, the nuclei count in assay [2] was 87.1%; in assay [3], 107%. For the same compound, the fluorescence slope in assay [4] is -0.294 (inactive); in assay [6] it was 0.00793 (inactive). In assay [5], the NADPH fluorescence slope was -1.5e-05 (inactive).
With `CN(CC(=O)N1CCN(c2ccc(F)cc2)CC1)S(=O)(=O)c1ccc(F)cc1`, the cell count in assay [1] was 389. Further, the inhibition was -5.2% (inactive) in assay [1], -100% (inactive) in assay [3], 11.3% (inactive) in assay [7] and -4.19% (inactive) in assay [8]. In addition, the inhibition of aggregation in assay [2] was -9.8% (inactive). Also, the nuclei count was 103% in assay [2] and 121% in assay [3]. Moreover, the fluorescence slope is -0.595 (inactive) in assay [4] and 0.00279 (inactive) in assay [6]. Further, the NADPH fluorescence slope in assay [5] is -6.1e-05 (inactive).
Take `Cc1cc(NC(=O)CSc2ccc(Cl)cc2)no1`: the cell count in assay [1] amounted to 368. The inhibition in assay [1] is 0.2% (inactive); in assay [3] it was -83.4% (inactive); in assay [7], -7.02% (inactive); in assay [8], -14.7% (inactive). In addition, the inhibition of aggregation in assay [2] was 12.7% (inactive). In addition, the values for the nuclei count in assay [2] and in assay [3] were 94.2% and 102%, respectively. Moreover, the values for the fluorescence slope in assay [4] and in assay [6] were -0.548 (inactive) and 0.00359 (inactive), respectively. Further, in assay [5], the NADPH fluorescence slope was -0.000128 (inactive).
Turning to `COc1cc(NC(=O)c2cc(-n3cnnc3)ccc2Cl)cc(OC)c1`, the cell count in assay [1] was determined as 224. Besides, the inhibition was -8.1% (inactive) in assay [1], -46.1% (inactive) in assay [3], 15.2% (inactive) in assay [7] and 17.9% (inactive) in assay [8]. For the same compound, the inhibition of aggregation in assay [2] was -12.2% (inactive). Moreover, the nuclei count in assay [2] was 97.9%; in assay [3], 95.5%. Further, the fluorescence slope in assay [4] is -0.479 (inactive); in assay [6], 0.00479 (inactive). Moreover, in assay [5], the NADPH fluorescence slope was -8.2e-05 (inactive).
Turning to `O=c1c2c(nc3nc(CCc4ccccc4)[nH]n13)CCC2`, the cell count in assay [1] is 344. In addition, the inhibition in assay [1] was 6.7% (inactive); in assay [3], -59.4% (inactive); in assay [7], 16.2% (inactive); in assay [8], 19.5% (inactive). Moreover, the inhibition of aggregation in assay [2] is -5.3% (inactive). For the same compound, the figures for the nuclei count in assay [2] and in assay [3] were 97.5% and 105%, respectively. Moreover, the fluorescence slope in assay [4] was -0.527 (inactive); in assay [6] it was 0.00459 (inactive). Further, the NADPH fluorescence slope in assay [5] is -1.7e-05 (inactive).

The values are drawn from PubChem BioAssay.
